This is an account of results in ChEMBL document CHEMBL1139323, “Radiosynthesis, in vitro and in vivo evaluation of 123I-labeled anandamide analogues for mapping brain FAAH” (Bioorg Med Chem, 2009).

One data set deals with Plasma. In words: Stability in NMRI mouse plasma at 3 uCi. It is filed as ADME, cell-free. A digest of the protocol:
(§1)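 Brain and EDTA plasma from three male NMRI mice, kept on ice, spiked ex vivo with 3 µCi 123I-tracer. Extracted with acetonitrile and centrifuged; supernatant and pellet gamma-counted for extraction efficiency. Supernatant analysed by radio-TLC (silica, hexane/ethyl acetate 4:6) and C18 HPLC (acetonitrile/water/formic acid 80:20:0.1), fractions gamma-counted.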

Data set [1] has as its system Brain. The experiment in a line: Drug uptake in NMRI mouse brain at 4 to 5 uCi, iv after 3 mins post injection. It is filed as ADME, organism-based. As to conditions: in vivo, 0.05 h. A digest of the protocol:
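Adult male NMRI mice (20–25 g) given 4–5 µCi radiotracer iv via tail vein in 200 µl ethanol/saline (8:92). Killed by cervical dislocation under isoflurane at set times after injection, n = 3 per time point. Brain removed and weighed, radioactivity gamma-counted. Uptake given as %ID/g tissue ± SD.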

A short description of data set [2]: Drug uptake in NMRI mouse small intestine at 4 to 5 uCi, iv after 10 mins post injection. The following applies: in vivo. It is filed as ADME, organism-based. The procedure, abridged: (§2)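 Adult male NMRI mice (20–25 g) given 4–5 µCi of 123I-tracer iv via tail vein in ethanol/saline (8:92). Killed by cervical dislocation under isoflurane at set times, n = 3 per time point. Organs removed and weighed, radioactivity gamma-counted. Uptake expressed as %ID/g tissue ± SD.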

For data set [3], the system named is Stomach. The experiment in a line: Drug uptake in NMRI mouse stomach at 4 to 5 uCi, iv after 1 min post injection. It is filed as ADME, organism-based. As to conditions: in vivo; call rule not given here. The procedure, abridged: as §2
For data set [4], the system named is Brain. The experiment in a line: Stability in NMRI mouse brain at 3 uCi. It is filed as ADME, tissue-based. The procedure, abridged:
as §1

Data set [5] can be described thus: Drug uptake in NMRI mouse large intestine at 4 to 5 uCi, iv after 10 mins post injection. It is filed as ADME, organism-based. The following applies: in vivo. The procedure, abridged: as §2
For data set [6], the system named is Stomach. In words: Drug uptake in NMRI mouse stomach at 4 to 5 uCi, iv after 1 hr post injection. It is filed as ADME, organism-based. As to conditions: in vivo. A digest of the protocol: as §2
The target in data set [7] is T1, Fatty-acid amide hydrolase 1 (Rattus norvegicus, UniProt P97612).
T1 sequence (P97612 whole entry): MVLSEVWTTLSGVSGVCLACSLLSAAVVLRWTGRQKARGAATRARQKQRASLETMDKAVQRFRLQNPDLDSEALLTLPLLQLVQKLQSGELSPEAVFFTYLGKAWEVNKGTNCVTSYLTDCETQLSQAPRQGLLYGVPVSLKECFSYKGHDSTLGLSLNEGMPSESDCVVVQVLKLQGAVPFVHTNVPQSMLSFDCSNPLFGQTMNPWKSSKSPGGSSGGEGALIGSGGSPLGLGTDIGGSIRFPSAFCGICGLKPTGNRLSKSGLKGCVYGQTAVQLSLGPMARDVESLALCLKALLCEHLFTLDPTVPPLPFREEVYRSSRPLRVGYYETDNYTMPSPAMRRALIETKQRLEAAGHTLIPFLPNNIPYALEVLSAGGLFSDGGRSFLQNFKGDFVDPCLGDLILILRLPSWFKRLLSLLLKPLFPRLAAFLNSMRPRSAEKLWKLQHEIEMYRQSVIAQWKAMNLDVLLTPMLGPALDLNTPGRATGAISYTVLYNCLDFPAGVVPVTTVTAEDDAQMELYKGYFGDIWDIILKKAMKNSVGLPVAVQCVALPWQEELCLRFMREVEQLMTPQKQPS
The experiment in a line: Inhibition of rat recombinant FAAH assessed as [3H]AEA hydrolysis preincubated 60 mins before [3H]AEA substrate addition. A digest of the protocol: (§3)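 Recombinant MBP-rat FAAH (1.2 µg/assay) in 10 mM Tris-HCl pH 7.6, 1 mM EDTA. Compound used at levels giving 20%, 50% and 80% inhibition and preincubated with enzyme for 15, 30 or 60 min. 2 µM [3H]-AEA then added, 10 min at 37 °C. Aqueous [3H]-ethanolamine counted by scintillation; IC50 by sigmoidal variable-slope fit.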

Data set [8] addresses T1, Fatty-acid amide hydrolase 1. In words: Inhibition of rat recombinant FAAH assessed as [3H]AEA hydrolysis. A digest of the protocol:
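Recombinant rat FAAH fused to maltose binding protein, 1.2 µg per assay, in 10 mM Tris-HCl pH 7.6 with 1 mM EDTA. Test compound at ten concentrations (5 µM–1.5 nM), no preincubation. [3H]-AEA added at 2 µM final, 10 min at 37 °C. Stopped with chloroform/methanol; [3H]-ethanolamine in aqueous phase counted by scintillation. Three experiments; sigmoidal variable-slope fit of % control.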

For data set [9] the target is unchanged. The experiment in a line: Inhibition of rat recombinant FAAH assessed as [3H]AEA hydrolysis preincubated 30 mins before [3H]AEA substrate addition. A digest of the protocol:
as §3

For data set [10] the target is unchanged. The experiment in a line: Inhibition of rat recombinant FAAH assessed as [3H]AEA hydrolysis preincubated before [3H]AEA substrate addition. The procedure, abridged: as §3
For another data set, the species on record is Mus musculus. The experiment in a line: Stability in NMRI mouse by HPLC. It is filed as ADME, organism-based. As to conditions: in vivo. A digest of the protocol:
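Three male mice injected with about 200 µCi 123I-tracer in ethanol/saline (8:92) and killed at 3 min. Plasma and brain extracted with acetonitrile and centrifuged. Supernatant run on C18 HPLC (acetonitrile/water/formic acid 80:20:0.1, 6 ml/min); 0.5-min fractions gamma-counted, plus radio-TLC.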

The target in data set [11] is T1, Fatty-acid amide hydrolase 1. The experiment in a line: Inhibition of rat recombinant FAAH assessed as [3H]AEA hydrolysis preincubated 15 mins before [3H]AEA substrate addition. A digest of the protocol:
as §3

The test system of data set [12] is Brain. The experiment in a line: Drug uptake in NMRI mouse brain at 4 to 5 uCi, iv after 10 mins post injection. It is filed as ADME, organism-based. As to conditions: in vivo. A digest of the protocol:
as §2

With `CCCCC/C=C\C/C=C\CCCCCCCC(=O)NCC[123I]`, the Stability in the data set on Plasma and with Brain [4] was 94% each time. For the same compound, the Drug uptake came out at 1.23 % ID/g with Brain [1]; 1.84 % ID/g in data set [2]; 2.58 % ID/g in the data set with Stomach [3]; 1.33 % ID/g in [5]; 24.57 % ID/g in the data set with Stomach [6].
`CCCCC/C=C\C/C=C\CCCCCCCC(=O)NCCI`: the IC50 in data set [7] was found to be 7.33 µM; in data set [8] (read-out: IC50), 5.78 µM; in data set [9], 7.64 µM; in data set [10], 6.2 µM; in data set [11] it was 6.66 µM. In the data set filed under Mus musculus, the result was Active.
With `CCCCC/C=C\C/C=C\C/C=C\C/C=C\CCCC(=O)NCC[123I]`, the Stability amounted to 92% in the data set with Plasma and 89% with Brain [4]. The Drug uptake is 1.46 % ID/g in data set [2]; 0.579 % ID/g with Brain [12]; 3.1 % ID/g in the data set on Stomach [3]; 1.04 % ID/g in data set [5]; 17.74 % ID/g in the data set on Stomach [6].
Consider `CCCCC/C=C\C/C=C\C/C=C\C/C=C\CCCC(=O)NCCI`, for which the IC50 in data set [7] worked out at 10.1 µM; in data set [8] (read-out: IC50) it was 3.14 µM; in data set [9] it was 9.89 µM; in data set [10], 4.31 µM; in [11], 7.93 µM. For the same compound, the result in the data set listed under Mus musculus was Active.
`CCCCC/C=C\C/C=C\CCCCCCCC(=O)NCCO` [LINOLEOYLETHANOLAMIDE]: the values for the IC50 in data set [8] (read-out: IC50) and in data set [8] (read-out: pIC50 (converted)) were 7.58 µM and 7.59 µM, respectively.
